Lmaj promast: Leishmania major promastigote growth inhibition, primary screen; inhibition, % at 10 µM; AID 1063, 2008; Leishmania major promastigotes, resazurin fluorescence viability; hit rate 9% among 200,000; in the data active = inhibition above about 50%;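 note: promastigotes grown with compound for 44 hours at 28 °C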
WT yeast gro inh: growth inhibition of WT strain, primary screen, mitochondrial fusion inhibitor project, WT and mutant strains, chemical genetic | mitochondrial fusion phenotypic screen | inhibition, % at 10 µM | hit rate 2.1% among 190,000 | AID 1362, 2008; in the data active = inhibition above about 58%; tested in S. cerevisiae
RAM inhibit: inhibitors of the yeast RAM network, primary screen, dse1pr::URA3 reporter, 5-FOA selection. S. cerevisiae dse1pr::URA3 reporter, 5-FOA growth OD615, 2 d; analog-sensitive cbk1-as2 kinase mutant strain. inhibition, % at 50 µM. hit rate 1.8% among 190,000. AID 868, 2007;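 active = inhibition above a set limit, 3 SD over mean compound inhibition, cut at about 8.4% in these data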;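 note: inhibition rescues growth on 5-FOA so higher OD means more RAM inhibition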
ABCG2 block: ABCG2 efflux pump inhibitors, primary screen, multiplex with ABCB1, IgMXP3 cells, flow cytometry; Broad substrate specificity ATP-binding cassette transporter ABCG2 (Homo sapiens), Q9UNQ0; JC-1 efflux; inhibition, % at 6.6 µM; hit rate 0.1% among 190,000; AID 1325, 2008;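 active = inhibition above 80%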
Target sequence (Q9UNQ0 whole entry, looked up): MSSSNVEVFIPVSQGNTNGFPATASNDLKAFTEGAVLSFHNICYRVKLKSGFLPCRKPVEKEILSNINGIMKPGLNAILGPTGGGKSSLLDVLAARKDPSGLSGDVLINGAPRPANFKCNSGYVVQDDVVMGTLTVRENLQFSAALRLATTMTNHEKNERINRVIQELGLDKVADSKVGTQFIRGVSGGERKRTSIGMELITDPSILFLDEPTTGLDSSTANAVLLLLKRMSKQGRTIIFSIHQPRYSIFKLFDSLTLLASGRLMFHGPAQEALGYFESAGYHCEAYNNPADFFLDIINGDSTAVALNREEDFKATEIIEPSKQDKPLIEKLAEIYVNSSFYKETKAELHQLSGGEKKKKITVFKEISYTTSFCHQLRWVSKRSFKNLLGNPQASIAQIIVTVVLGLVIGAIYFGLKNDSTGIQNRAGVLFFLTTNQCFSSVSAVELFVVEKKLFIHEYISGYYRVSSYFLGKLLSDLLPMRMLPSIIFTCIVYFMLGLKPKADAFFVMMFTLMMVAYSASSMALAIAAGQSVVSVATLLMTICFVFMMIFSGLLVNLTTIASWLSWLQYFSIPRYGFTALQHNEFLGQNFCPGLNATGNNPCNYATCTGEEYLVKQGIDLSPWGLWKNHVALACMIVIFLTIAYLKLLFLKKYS
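material = IgMXP3 (ABCG2) plus far-red-tagged CCRF-Adr (ABCB1) cells | amount = 3 million cells/mL, equal mix of both lines | also added = JC-1 transporter substrate | dosing = one concentration, 6.6 µM final | schedule = 10 min at 25 °C | measured by = flow cytometric JC-1 green MFI at 530 nm | read-out basis = percent efflux inhibition, scaled nicardipine 100% to DMSO 0%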
ABCB1 block: ABCB1 efflux pump inhibitors, primary screen, cell-based, multiplex, flow cytometry, ABCG2 counter-screen; CCRF-Adr cells, JC-1 efflux; inhibition, % at 6.6 µM; hit rate 0.067% among 190,000; in the data active = inhibition above about 40%;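 note: higher value means more JC-1 retained so stronger ABCB1 efflux block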
Of the large screens only hits and unclear results are named; the others gave an inactive call; ! = not active in a repeat. Compounds with a hit are over-represented: about 12% of the library has one in this group of screens.

Cc1cccc(Nc2nc(N)nc(CN3CCN(c4ccccc4F)CC3)n2)c1	none (no result: WT yeast gro inh, RAM inhibit, ABCG2 block, ABCB1 block)
COc1ccc(NC(=O)c2ccccc2NC(=O)CSc2ccc(Cl)cc2)cc1	none
Cc1ccccc1NS(=O)(=O)c1cc(S(C)(=O)=O)ccc1C	Lmaj promast 54
Cc1cccc(C(=O)NN(C)c2nc(-c3ccccc3)nnc2C(F)(F)F)c1	none
CC(/C=C/c1ccccc1)=N/O	none
Cc1ccc(-c2nnc3n2N=C(c2ccccc2)CS3)cc1	none
CC(C)NC(=S)N/N=C/c1cccs1	none
c1ccc(Nc2nc(N3CCCCC3)nc(N3CCNCC3)n2)cc1	Lmaj promast 100
CCOC(=O)c1oc2ccccc2c1CSc1nnnn1-c1ccc(C)cc1	RAM inhibit 10
CCn1c2ccccc2c2cc(CNCc3ccc(OC)cc3OC)ccc21	Lmaj promast 81, WT yeast gro inh 84
CCOc1cc(C2C(C#N)=C(N)OC(C)=C2C(C)=O)cc(Br)c1O (centres undefined)	none
CSc1cccc(NC(=S)N(CCCN2CCCC(C)C2)Cc2cccs2)c1 (centres undefined)	Lmaj promast 99
CC1CCC(C(C)C)C(OC(=O)Cn2c(-c3ccc(Br)cc3)[n+](C)c3ccccc32)C1 (centres undefined)	Lmaj promast 100, WT yeast gro inh 66!
CN1CCN(CCCN2c3ccccc3Sc3ccc(Cl)cc32)CC1	Lmaj promast 100, WT yeast gro inh 94
O=C(OCC(=O)N1CCc2ccccc21)c1ccccc1	none
CCOc1ccc(CN(C)CC(=O)Nc2cccc(S(=O)(=O)N(C)c3ccccc3)c2)cc1	Lmaj promast 74.0
Cc1ccc2c(c1)cc(CN(Cc1ccc3c(c1)OCO3)S(=O)(=O)c1ccccc1)c1nnnn12	Lmaj promast 99
O=C(CCN1CCN(C/C=C/c2ccccc2)CC1)Nc1ccccc1F	Lmaj promast 97
CC(C)Oc1ccc(C(CC(=O)N(C)CCC#N)c2ccc(F)cc2)cc1 (centres undefined)	Lmaj promast 52.8
S=C(NCCN1CCOCC1)Nc1cccc2ccccc12	Lmaj promast 67
COC(=O)c1ccc(CSc2nc3ccccc3c(=O)n2Cc2ccco2)o1	Lmaj promast 96.9, RAM inhibit 9.7
COc1cc([N+](=O)[O-])ccc1NC(=O)C[n+]1ccccc1	none
OC1(c2cccc(C(F)(F)F)c2)CCN(Cc2nnnn2CCc2ccccc2)CC1	none
COc1cccc(C(=O)/C=C/Nc2ccc(S(=O)(=O)Nc3onc(C)c3C)cc2)c1	RAM inhibit 8.9
Cc1cc(Cl)ccc1NC(=S)NCCN1CCOCC1	Lmaj promast 60
CC(=O)Nc1ccc(NC(=O)C(Cc2ccccc2)NC(=O)C2CCC(C)CC2)cc1 (centres undefined)	none
CCCN1CCC2(CC1)C(C#N)=C(N)Oc1c2sc2nc(C)cc(C)c12	Lmaj promast 52
O=C(CNCc1cccs1)Nc1ccc(N2CCCCCC2)cc1	Lmaj promast 51
CCn1c(/C=C/Nc2ccccc2)[n+](CC)c2ccc(Cl)cc21	Lmaj promast 91.5
c1ccc2c(c1)ncn2CCCCOc1ccc2c(c1)CCC2	Lmaj promast 55.5, WT yeast gro inh 69.2
CC(=O)NC1(C(F)(F)F)NC(=O)N(c2ccc(F)cc2)C1=O (centres undefined)	none
O=C(Nc1ccc(Cl)c([N+](=O)[O-])c1)c1ccc(NCCCN2CCOCC2)c([N+](=O)[O-])c1	none
Cc1cc(C(=O)c2cnc(/N=C/N(C)C)s2)c(F)cc1Cl	none
O=C1S/C(=C\c2ccc(N3CCOCC3)o2)C(=O)N1Cc1c(F)cccc1Cl	ABCG2 block 132
COC(=O)/C(=C\c1ccc([N+](=O)[O-])o1)NC(=O)c1ccccc1	Lmaj promast 95.0
COc1ccc(-n2nnnc2SCC(=O)Nc2ccccc2N2CCOCC2)cc1	Lmaj promast 98.6
Cc1c(NC(=S)SCc2ccccc2)c(=O)n(-c2ccccc2)n1C	none
Cn1cc(CC(=O)NCCCN2CCCC2=O)c2ccccc21	none
O=C1CN(C(=O)CN2CCCC2)C(c2ccccc2)c2cc(Br)ccc2N1 (centres undefined)	Lmaj promast 64
CCn1c2ccccc2c2cc(N)ccc21	Lmaj promast 78
CC1CCCN(c2nc(NCc3ccco3)nc(N)c2[N+](=O)[O-])C1 (centres undefined)	none
COc1cc2c(cc1NC(=O)COC(=O)[C@@H](NS(=O)(=O)c1ccccc1)C(C)C)oc1ccccc12	Lmaj promast 99
O=C(Cc1cc(=O)[nH][nH]1)N/N=C/C=C/c1ccccc1	Lmaj promast 72
CN(C(=O)COC(=O)c1ccc2c(c1)OCCO2)c1ccccc1	none
COc1ccc(C2=C(Nc3ccc(C)cc3)c3ccccc3C2=O)cc1	Lmaj promast 64
COCCn1nnnc1C(c1ccc(O)c(OC)c1)N1CCc2ccccc2C1 (centres undefined)	none
COc1cc2c(cc1NC(=O)CN1C(=O)NC3(CCc4ccccc43)C1=O)oc1ccccc12 (centres undefined)	WT yeast gro inh 66
CC(C)CCN(C(=O)Nc1ccc(Cl)cc1)C1CCN(C(C)C)CC1	none
COc1cccc(-c2nnc(NC(=O)c3cccc(F)c3)o2)c1	none (no result: Lmaj promast, RAM inhibit, ABCG2 block, ABCB1 block)
Fc1ccc(COc2ccccc2C(=S)N2CCCC2)cc1	none
CC(=O)Oc1ccccc1C1=NN(C(=O)/C=C/c2ccccc2)C(c2ccccc2)C1 (centres undefined)	none
O=C(NC1CCCCC1)C(=S)NCCc1ccccc1	none
CC(C)C(=O)NC(c1ccccc1Cl)c1c(O)ccc2ccccc12 (centres undefined)	Lmaj promast 99
CCOC(=O)c1ccc(NC(=S)Nc2cccc(C)n2)cc1	Lmaj promast 57
COc1ccc(C(=O)NC(Nc2ccc(C)cc2)C(Cl)(Cl)Cl)cc1 (centres undefined)	Lmaj promast 75
CCOC(=O)C1CCCN(c2nc(C)nc3c2oc2ccccc23)C1 (centres undefined)	none
Cc1ccc(C(c2nnnn2C2CCCCC2)N2CCN3CCCC3C2)cc1 (centres undefined)	none
COC(=O)CNC(c1ccccc1)c1cc(Br)ccc1NS(=O)(=O)c1ccc(C)cc1 (centres undefined)	none
Cn1c(-c2ccc(C(C)(C)C)cc2)n[nH]c1=S	none
COc1ccc(CCNC(=O)c2nc(-c3cccs3)no2)cc1OC	none
Cc1ccc(NC(=O)CSc2nnc(-c3n[nH]c4ccccc34)n2-c2ccccc2)c(C)c1	Lmaj promast 53
CCCc1nc2oc3cc(OC)ccc3c(=O)c2c(=O)n1Cc1ccco1	none
